Experimental findings from ChEMBL document CHEMBL1143287, “Quinazolin-2-ylamino-quinazolin-4-ols as novel non-nucleoside inhibitors of bacterial DNA polymerase III” (Bioorg Med Chem Lett, 2009) are described below.

Assay [1] relates to Staphylococcus aureus. In words: Antibacterial activity against Staphylococcus aureus ATCC 29213 by broth microdilution assay. The format is functional. A general note: Broth dilution looks for growth in wells or tubes with falling amounts of substance.
Assay [2] in a line: (§1) Inhibition of Streptococcus pyogenes DNA polymerase 3. Summed up: (§2)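 S. pyogenes DNA polymerase III holoenzyme system reconstituted in 96- or 384-well format; inhibition read as prevention of duplex DNA formation, detected by fluorescence.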
The next assay has as its system Streptococcus pneumoniae. Nature of the assay: Antibacterial activity against Streptococcus pneumoniae ATCC 49619 by broth microdilution assay. It counts as functional.
Assay [3] in a line: Inhibition of mammalian DNA polymerase […] delta.
In assay [4] the test system is Staphylococcus aureus. In words: Antibacterial activity against Staphylococcus aureus ATCC 29213 by broth microdilution assay in presence of 50% human serum. It counts as functional.
Assay [5] has as its system Staphylococcus aureus. Nature of the assay: Antibacterial activity against Staphylococcus aureus infected in mouse assessed as protection against bacterial infection at 25 mg/kg, ip administered as single dose measured 1 hr postinjection. The format is functional. The settings on record: route intraperitoneal.
The subject of a further assay is Streptococcus pyogenes. The description is as §1. Summed up:
as §2

Converted amounts (≈) assume the structure as drawn. The source made the active and inactive calls. The calls are words filed in the database; no cut-off is given here.

As a reminder, the MIC is the lowest concentration that inhibits growth of the organism. What is called IC50 is the point on the concentration scale where inhibition reaches its midpoint. Low values mean higher potency, high ones lower potency. For the molecule `COc1cc2nc(Nc3nc(O)c4ccccc4n3)nc(C)c2cc1OC`, the MIC turned out to be 4 µg/mL (≈ 11 µM) against Staphylococcus aureus [1] and 1 µg/mL (≈ 2.75 µM) with Streptococcus pneumoniae. Moreover, half-maximal inhibition in assay [2] (IC50) was put at 2000 nM.

As for `CCNc1ccc2c(O)nc(Nc3nc(C)c4cc(OC)ccc4n3)nc2c1`, the IC50 in assay [3] and in assay [2] was 400 nM each time. Further, the MIC in the assay with Staphylococcus aureus [4] worked out at 1 µg/mL.

`COc1ccc2nc(Nc3nc(O)c4c(C)cccc4n3)nc(C)c2c1`: the IC50 in assay [3] was found to be 1200 nM; in assay [2], 700 nM. Besides, the MIC in the assay with Staphylococcus aureus [4] amounted to 2 µg/mL.

Turning to `COc1ccc2nc(Nc3nc(O)c4ccc(C)cc4n3)nc(C)c2c1`, the IC50 is 2000 nM in assay [3] and 3700 nM in assay [2]. The minimal inhibitory concentration (MIC) in the assay on Staphylococcus aureus [4] was 1 µg/mL. In addition, the Activity with Staphylococcus aureus [5] came out at 50%.

Regarding `COc1ccc2c(C)nc(Nc3nc(O)c4ccccc4n3)nc2c1`, the minimal inhibitory concentration (MIC) against Staphylococcus aureus [1] and against Streptococcus pneumoniae was 32 µg/mL (≈ 96 µM) in each case. The same molecule gave an IC50 in assay [2] of 70000 nM.

Turning to `COc1ccc2nc(Nc3nc(O)c4ccc(N)cc4n3)nc(C)c2c1`, the half-inhibitory concentration (IC50) in assay [3] is 4900 nM; in assay [2], 4700 nM. Further, in the assay on Staphylococcus aureus [4], the MIC was determined as 1 µg/mL.

With `COc1ccc2nc(Nc3nc(O)c4cc([N+](=O)[O-])ccc4n3)nc(C)c2c1`, the IC50 in assay [3] turned out to be 14900 nM; in assay [2], 8700 nM.

In the case of `COc1cc2nc(N(C)c3nc(OC)c4ccccc4n3)nc(C)c2cc1OC`, the outcome with Streptococcus pyogenes was inactive.

Take `COc1ccc2nc(Nc3nc(O)c4c(OC)cccc4n3)nc(C)c2c1`: the IC50 in assay [3] came to 1000 nM; in assay [2], 600 nM. For the same molecule, the MIC in the assay on Staphylococcus aureus [4] was 2 µg/mL.

On to `COc1cccc2c(C)nc(Nc3nc(O)c4ccccc4n3)nc12`, for which the MIC with Staphylococcus aureus [1] was found to be 0.5 µg/mL (≈ 1.5 µM); in the assay on Streptococcus pneumoniae, 0.25 µg/mL (≈ 0.75 µM). In assay [2], the IC50 was 3100 nM.

Regarding `Cc1ccc2nc(Nc3nc(O)c4ccccc4n3)nc(C)c2c1`, the MIC was determined as 32 µg/mL (≈ 101 µM) against Staphylococcus aureus [1] and 16 µg/mL (≈ 50.4 µM) in the assay with Streptococcus pneumoniae. Also, the IC50 in assay [2] worked out at 209000 nM.

Consider `COc1ccc2nc(Nc3nc(O)c4ccc(NC(C)=O)cc4n3)nc(C)c2c1`, for which the IC50 in assay [3] was 5000 nM; in assay [2] it was 5500 nM.

On to `COc1ccc2nc(Nc3nc(O)c4cc(C)ccc4n3)nc(C)c2c1`, for which the results for the IC50 in assay [3] and in assay [2] were 1700 nM and 2800 nM, respectively. The minimum inhibitory concentration (MIC) in the assay with Staphylococcus aureus [4] is 2 µg/mL.

`COc1ccc2c(O)nc(Nc3nc(C)c4cc(OC)ccc4n3)nc2c1`: the IC50 in assay [3] was determined as 1800 nM; in assay [2] it was 3800 nM. For the same molecule, the minimum inhibitory concentration (MIC) in the assay on Staphylococcus aureus [4] was 2 µg/mL.

Consider `COc1ccc2nc(Nc3nc(O)c4ccc([N+](=O)[O-])cc4n3)nc(C)c2c1`, for which the figures for the IC50 in assay [3] and in assay [2] were 400 nM and above 100000 nM, respectively. In the assay with Staphylococcus aureus [4], the MIC worked out at 64 µg/mL.

With `COc1ccc2nc(Nc3nc(O)c4c(Cl)cccc4n3)nc(C)c2c1`, the IC50 was 900 nM in assay [3] and 560 nM in assay [2]. In the assay on Staphylococcus aureus [4], the MIC amounted to 1 µg/mL.

Regarding `COc1ccc2nc(Nc3nc(O)c4ccc(Cl)cc4n3)nc(C)c2c1`, the outcome (in assay [3]; in the assay with Staphylococcus aureus [4]) was inactive. In assay [2], this molecule registered a half-inhibitory concentration (IC50) above 100000 nM.

For `COc1cc2nc(Nc3nc(OC)c4ccccc4n3)nc(C)c2cc1OC`, the outcome in the assay with Streptococcus pyogenes was inactive.

For `Cc1cc2nc(Nc3nc(O)c4ccccc4n3)nc(C)c2cc1C`, the values for the MIC in the assay with Staphylococcus aureus [1] and in the assay on Streptococcus pneumoniae were above 64 µg/mL and 1 µg/mL (≈ 3.02 µM), respectively. The half-maximal inhibitory concentration (IC50) in assay [2] is 27100 nM.

For `COc1ccc2nc(Nc3nc(O)c4cccc(OC)c4n3)nc(C)c2c1`, in assay [3], the result was inactive. In addition, in the assay on Staphylococcus aureus [4], the minimal inhibitory concentration (MIC) worked out at 2 µg/mL. Besides, the IC50 in assay [2] is above 100000 nM.

For the molecule `COc1ccc2nc(Nc3nc(O)c4ccc(N(C)C)cc4n3)nc(C)c2c1`, the IC50 in assay [3] and in assay [2] was 400 nM each time. Moreover, the MIC in the assay on Staphylococcus aureus [4] was 2 µg/mL.

`COc1ccc2nc(Nc3nc(O)c4ccccc4n3)nc(C)c2c1`: the MIC in the assay on Staphylococcus aureus [1] amounted to 0.5 µg/mL (≈ 1.5 µM); against Streptococcus pneumoniae, 0.25 µg/mL (≈ 0.75 µM). In assay [2], this molecule returned an IC50 of 4800 nM.

With `COc1ccc2nc(Nc3nc(O)c4ccc(F)cc4n3)nc(C)c2c1`, the IC50 in assay [3] worked out at 1900 nM; in assay [2] it was 77800 nM. In addition, the MIC with Staphylococcus aureus [4] was found to be 64 µg/mL.

In the case of `CNc1ccc2c(O)nc(Nc3nc(C)c4cc(OC)ccc4n3)nc2c1`, the 50% inhibitory concentration (IC50) in assay [3] was 200 nM; in assay [2], 500 nM. Besides, the minimum inhibitory concentration (MIC) with Staphylococcus aureus [4] is 1 µg/mL.
